Data on two compounds can be found in ChEMBL document CHEMBL1157912, “Impact of nature and length of linker incorporated in agonists on toll-like receptor 9-mediated immune responses” (J Med Chem, 2010).

Test [1] concerns the target T1, Toll-like receptor 9 (Homo sapiens) (UniProt Q9NR96).
T1 sequence (whole entry): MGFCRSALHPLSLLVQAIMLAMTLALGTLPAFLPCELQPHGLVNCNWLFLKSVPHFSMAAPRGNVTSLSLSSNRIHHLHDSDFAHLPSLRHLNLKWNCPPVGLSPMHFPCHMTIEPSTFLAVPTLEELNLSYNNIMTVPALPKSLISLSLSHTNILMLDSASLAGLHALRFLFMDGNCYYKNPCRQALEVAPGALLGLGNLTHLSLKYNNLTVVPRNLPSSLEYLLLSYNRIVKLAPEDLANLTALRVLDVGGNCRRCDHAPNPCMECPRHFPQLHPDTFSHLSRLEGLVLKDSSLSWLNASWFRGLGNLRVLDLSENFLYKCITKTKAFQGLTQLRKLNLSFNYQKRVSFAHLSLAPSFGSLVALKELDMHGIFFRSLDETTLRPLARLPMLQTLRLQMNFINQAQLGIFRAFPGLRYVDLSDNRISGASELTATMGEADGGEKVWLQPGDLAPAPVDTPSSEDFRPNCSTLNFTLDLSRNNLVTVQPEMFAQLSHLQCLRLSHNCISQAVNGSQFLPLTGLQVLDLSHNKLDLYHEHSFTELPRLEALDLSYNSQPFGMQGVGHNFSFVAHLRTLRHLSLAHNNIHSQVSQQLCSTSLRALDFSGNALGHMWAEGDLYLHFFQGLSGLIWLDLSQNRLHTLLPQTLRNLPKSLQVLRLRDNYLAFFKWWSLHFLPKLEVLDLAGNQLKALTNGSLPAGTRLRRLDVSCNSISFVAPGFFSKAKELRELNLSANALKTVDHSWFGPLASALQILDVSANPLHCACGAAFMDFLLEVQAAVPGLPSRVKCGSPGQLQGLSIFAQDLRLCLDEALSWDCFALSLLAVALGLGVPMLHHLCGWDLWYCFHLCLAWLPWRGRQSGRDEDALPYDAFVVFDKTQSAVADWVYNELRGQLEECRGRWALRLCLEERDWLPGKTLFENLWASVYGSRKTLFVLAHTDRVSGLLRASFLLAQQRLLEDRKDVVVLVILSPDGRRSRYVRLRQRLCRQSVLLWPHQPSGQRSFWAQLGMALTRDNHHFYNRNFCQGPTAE
Put plainly: Induction of TLR9-mediated immune stimulation in human PBMC assessed as IL12 production at 10 ug/ml after 24 hrs by luminex multiplex assay (RVb = 0.00 ng/ml).

For test [2], the target named is T1, Toll-like receptor 9 (Homo sapiens). As to the kind of experiment: Induction of TLR9-mediated immune stimulation in human PBMC assessed as MCP1 production at 10 ug/ml after 24 hrs by luminex multiplex assay (RVb = 0.08 +/- 0.02 ng/ml).
For test [3] the target is unchanged. Put plainly: Induction of TLR9-mediated human B cell proliferation assessed as [3H]thymidine uptake after 56 hrs by scintillation counting. Summed up:
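B cells were purified from human PBMCs (healthy volunteers), about 1 × 10⁵ cells, and stimulated with various agonist concentrations for 56 h. Cells were then pulsed with 0.75 μCi [³H]-thymidine and harvested 16 h later. Incorporation was counted by scintillation and reported as cpm.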

In test [4] the test system is Mus musculus. Put plainly: Immunostimulatory activity in C57BL/6 mouse assessed as increase in serum IL12 level at 1 mg/kg, sc after 2 hrs by ELISA. The format is functional, organism-based. Set-up: dose 1 mg/kg. An outline of the steps: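 Female C57BL/6 mice (n=3) received a single subcutaneous agonist dose of 1 mg/kg. Blood was taken by retro-orbital bleeding 2 h later, and serum IL-12 was measured by sandwich ELISA. Values are the mean of three mice ± SD.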

The target of test [5] is T1, Toll-like receptor 9 (Homo sapiens). Put plainly: Induction of TLR9-mediated immune stimulation in human PBMC assessed as IL2R production at 2 ug/ml after 24 hrs by luminex multiplex assay (RVb = 0.02 +/- 0.01 ng/ml).
For test [6] the target is unchanged. Put plainly: Induction of TLR9-mediated immune stimulation in human PBMC assessed as MIP1beta production at 10 ug/ml after 24 hrs by luminex multiplex assay (RVb = 0.03 +/- 0.02 ng/ml).
The target is the same in test [7]. As to the kind of experiment: Induction of TLR9-mediated immune stimulation in human PBMC assessed as MCP1 production at 2 ug/ml after 24 hrs by luminex multiplex assay (RVb = 0.08 +/- 0.02 ng/ml).
Test [8] has the same target. As to the kind of experiment: Induction of TLR9-mediated immune stimulation in human PBMC assessed as IL6 production at 10 ug/ml after 24 hrs by luminex multiplex assay (RVb = 0.01 ng/ml).
For test [9] the target is unchanged. As to the kind of experiment: Induction of TLR9-mediated immune stimulation in human PBMC assessed as IL1Ralpha production at 10 ug/ml after 24 hrs by luminex multiplex assay (RVb = 0.12 +/- 0.03 ng/ml).
Test [10] has the same target. As to the kind of experiment: Induction of TLR9-mediated immune stimulation in human PBMC assessed as MIP1alpha production at 2 ug/ml after 24 hrs by luminex multiplex assay (RVb = 0.01 ng/ml).
For test [11] the target is unchanged. As to the kind of experiment: Induction of TLR9-mediated immune stimulation in human PBMC assessed as IL6 production at 2 ug/ml after 24 hrs by luminex multiplex assay (RVb = 0.01 ng/ml).
The target is the same in test [12]. As to the kind of experiment: Induction of TLR9-mediated immune stimulation in human PBMC assessed as IP10 production at 2 ug/ml after 24 hrs by luminex multiplex assay (RVb = 0.00 ng/ml).
Test [13] has the same target. Put plainly: Induction of TLR9-mediated immune stimulation in human PBMC assessed as IL2R production at 10 ug/ml after 24 hrs by luminex multiplex assay (RVb = 0.02 +/- 0.01 ng/ml).
Test [14] has the same target. As to the kind of experiment: Induction of TLR9-mediated immune stimulation in human PBMC assessed as IL1Ralpha production at 2 ug/ml after 24 hrs by luminex multiplex assay (RVb = 0.12 +/- 0.03 ng/ml).

Activity calls are given as the source filed them. No cut-off for these calls is given here.

`Cc1cn([C@H]2C[C@H](OCCOCCOCCOCCOCCOCCOP(=O)(S)O[C@H]3C[C@H](n4cc(C)c(=O)[nH]c4=O)O[C@@H]3COP(=O)(S)O[C@H]3[C@@H](O)[C@H](n4ccc(N)nc4=O)O[C@@H]3COP(=O)(S)O[C@H]3C[C@H](n4cc(C)c(=O)[nH]c4=O)O[C@@H]3COP(=O)(S)O[C@H]3C[C@H](n4cc(C)c(=O)[nH]c4=O)O[C@@H]3COP(=O)(S)O[C@H]3C[C@H](n4ccc5c(=O)[nH]c(N)nc54)O[C@@H]3COP(=O)(S)O[C@H]3[C@@H](O)[C@H](n4ccc(N)nc4=O)O[C@@H]3COP(=O)(S)O[C@H]3C[C@H](n4cc(C)c(=O)[nH]c4=O)O[C@@H]3COP(=O)(S)O[C@H]3[C@@H](O)[C@H](n4cnc5c(=O)[nH]c(N)nc54)O[C@@H]3COP(=O)(S)O[C@H]3C[C@H](n4cc(C)c(=O)[nH]c4=O)O[C@@H]3COP(=O)(S)O[C@H]3[C@@H](O)[C@H](n4ccc(N)nc4=O)O[C@@H]3COP(=O)(S)O[C@H]3C[C@H](n4cc(C)c(=O)[nH]c4=O)O[C@@H]3CO)[C@@H](COP(=O)(S)O[C@H]3[C@@H](O)[C@H](n4ccc(N)nc4=O)O[C@@H]3COP(=O)(S)O[C@H]3C[C@H](n4cc(C)c(=O)[nH]c4=O)O[C@@H]3COP(=O)(S)O[C@H]3C[C@H](n4cc(C)c(=O)[nH]c4=O)O[C@@H]3COP(=O)(S)O[C@H]3C[C@H](n4ccc5c(=O)[nH]c(N)nc54)O[C@@H]3COP(=O)(S)O[C@H]3[C@@H](O)[C@H](n4ccc(N)nc4=O)O[C@@H]3COP(=O)(S)O[C@H]3C[C@H](n4cc(C)c(=O)[nH]c4=O)O[C@@H]3COP(=O)(S)O[C@H]3[C@@H](O)[C@H](n4cnc5c(=O)[nH]c(N)nc54)O[C@@H]3COP(=O)(S)O[C@H]3C[C@H](n4cc(C)c(=O)[nH]c4=O)O[C@@H]3COP(=O)(S)O[C@H]3[C@@H](O)[C@H](n4ccc(N)nc4=O)O[C@@H]3COP(=O)(S)O[C@H]3C[C@H](n4cc(C)c(=O)[nH]c4=O)O[C@@H]3CO)O2)c(=O)[nH]c1=O` (stereo partly drawn): the Activity is 0.19 ng/mL in test [1]; 3.31 ng/mL in [2]; “Dose-dependent effect” in [3]; 0.11 ng/mL in test [5]; 0.9 ng/mL in [6]; 0.25 ng/mL in test [7]. Moreover, the Activity in test [8] was found to be 0.58 ng/mL; in test [9] it was 83.9 ng/mL; in test [10], 0.05 ng/mL; in test [11] it was 0.16 ng/mL; in [12], 0.03 ng/mL; in test [13], 0.21 ng/mL. Besides, in [14], the Activity was found to be 10.7 ng/mL. For the same compound, the result in [4] was inactive.
`Cc1cn([C@H]2C[C@H](OCC[C@H](O)COP(=O)(S)O[C@H]3C[C@H](n4cc(C)c(=O)[nH]c4=O)O[C@@H]3COP(=O)(S)O[C@H]3[C@@H](O)[C@H](n4ccc(N)nc4=O)O[C@@H]3COP(=O)(S)O[C@H]3C[C@H](n4cc(C)c(=O)[nH]c4=O)O[C@@H]3COP(=O)(S)O[C@H]3C[C@H](n4cc(C)c(=O)[nH]c4=O)O[C@@H]3COP(=O)(S)O[C@H]3C[C@H](n4ccc5c(=O)[nH]c(N)nc54)O[C@@H]3COP(=O)(S)O[C@H]3[C@@H](O)[C@H](n4ccc(N)nc4=O)O[C@@H]3COP(=O)(S)O[C@H]3C[C@H](n4cc(C)c(=O)[nH]c4=O)O[C@@H]3COP(=O)(S)O[C@H]3[C@@H](O)[C@H](n4cnc5c(=O)[nH]c(N)nc54)O[C@@H]3COP(=O)(S)O[C@H]3C[C@H](n4cc(C)c(=O)[nH]c4=O)O[C@@H]3COP(=O)(S)O[C@H]3[C@@H](O)[C@H](n4ccc(N)nc4=O)O[C@@H]3COP(=O)(S)O[C@H]3C[C@H](n4cc(C)c(=O)[nH]c4=O)O[C@@H]3CO)[C@@H](COP(=O)(S)O[C@H]3[C@@H](O)[C@H](n4ccc(N)nc4=O)O[C@@H]3COP(=O)(S)O[C@H]3C[C@H](n4cc(C)c(=O)[nH]c4=O)O[C@@H]3COP(=O)(S)O[C@H]3C[C@H](n4cc(C)c(=O)[nH]c4=O)O[C@@H]3COP(=O)(S)O[C@H]3C[C@H](n4ccc5c(=O)[nH]c(N)nc54)O[C@@H]3COP(=O)(S)O[C@H]3[C@@H](O)[C@H](n4ccc(N)nc4=O)O[C@@H]3COP(=O)(S)O[C@H]3C[C@H](n4cc(C)c(=O)[nH]c4=O)O[C@@H]3COP(=O)(S)O[C@H]3[C@@H](O)[C@H](n4cnc5c(=O)[nH]c(N)nc54)O[C@@H]3COP(=O)(S)O[C@H]3C[C@H](n4cc(C)c(=O)[nH]c4=O)O[C@@H]3COP(=O)(S)O[C@H]3[C@@H](O)[C@H](n4ccc(N)nc4=O)O[C@@H]3COP(=O)(S)O[C@H]3C[C@H](n4cc(C)c(=O)[nH]c4=O)O[C@@H]3CO)O2)c(=O)[nH]c1=O` (stereo partly drawn): the Activity was 0.2 ng/mL in test [1]; 43.5 ng/mL in test [2]; “Dose-dependent effect” in test [3]; 0.09 ng/mL in test [5]; 1.76 ng/mL in test [6]; 13.2 ng/mL in test [7]. In addition, the Activity in test [8] was found to be 0.73 ng/mL; in test [9], 29.6 ng/mL; in [10], 0.16 ng/mL; in [11], 0.54 ng/mL; in test [12], 0.79 ng/mL; in test [13], 0.12 ng/mL. The Activity in [14] is 16.4 ng/mL. Moreover, in test [4], the outcome was Active.
